Test results reported in ChEMBL document CHEMBL3862036, “Biphenyl Pyridazinone Derivatives as Inhaled PDE4 Inhibitors: Structural Biology and Structure-Activity Relationships” (J Med Chem, 2016).

What was measured:
[1] = tested on: Rattus norvegicus; test: Anti-inflammatory activity in Sprague-Dawley rat assessed as inhibition of LPS-induced neutrophilia at 1000 ug/kg, it administered as suspension with Penn-Century micro-sprayer aerosolizer dosed 18 hrs before LPS challenge and measured 22 hrs post dose; format: functional; conditions: inhaled or nasal
In short: (§1)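 Suspensions in PBS/0.2% Tween 80 were homogenized, with lower doses made by 1:10 dilutions. 0.2 mL was given intratracheally by MicroSprayer to isoflurane-anesthetized fasted male Sprague-Dawley rats (230–280 g). At 1 or 18 h, rats received nebulized LPS (30 mL of a 1:100 PBS dilution of 100 mg/10 mL stock) over 40 min. Four hours later, BAL neutrophils were counted by flow cytometry.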

[2] = Inhibition of PDE4 in human whole blood assessed as reduction in LPS-induced TNFalpha production incubated for 24 hrs by ELISA; format: tissue-based
In short: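 Human whole blood was preincubated with LPS (final 1 μg/mL) for 10 min at 37 °C with rocking. 200 μL was added to wells holding increasing inhibitor concentrations in 100% DMSO. Plates were incubated 24 h at 37 °C under agitation, then placed on ice, diluted with PBS and centrifuged at 800g, 4 °C, for 15 min before TNF-α measurement.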

[3] = tested on: Rattus norvegicus; test: Anti-inflammatory activity in Sprague-Dawley rat assessed as inhibition of LPS-induced neutrophilia at 10 to 1000 ug/kg, it administered as suspension with Penn-Century micro-sprayer aerosolizer dosed 1 hrs before LPS challenge and measured 5 hrs post dose; format: functional; conditions: inhaled or nasal; in short: as §1
[4] = Inhibition of PDE4 in PBMC (unknown origin) assessed as reduction in LPS-induced TNFalpha production incubated for 24 hrs by ELISA; conditions: Homo sapiens
[5] = tested on: Rattus norvegicus; test: Anti-inflammatory activity in Sprague-Dawley rat assessed as inhibition of LPS-induced neutrophilia at 1000 ug/kg, it administered as dry powder with lactose carrier through Penn-Century insufflator dosed 18 hrs before LPS challenge and measured 22 hrs post dose; format: functional
In short: (§2)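 Compounds were micronized, comixed with lactose, and 5 mg of the mixture was insufflated intratracheally into isoflurane-anesthetized fasted male Sprague-Dawley rats (230–280 g). LPS aerosol (30 mL of a 1:100 PBS dilution of 100 mg/10 mL stock) was nebulized for 40 min at 1 or 18 h post-dose. BAL was taken 4 h later and neutrophils counted by flow cytometry. Controls: lactose alone, lactose+LPS, fluticasone (10% in lactose).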

[6] = tested on: Rattus norvegicus; test: Anti-inflammatory activity in Sprague-Dawley rat assessed as inhibition of LPS-induced neutrophilia at 1000 ug/kg, it administered as dry powder with lactose carrier through Penn-Century insufflator dosed 1 hrs before LPS challenge and measured 5 hrs post dose; format: functional; in short: as §2
[7] = target: Adenosine receptor A2a (Homo sapiens, UniProt P29274); test: Antagonist activity at adenosine A2a receptor (unknown origin)
Sequence of Adenosine receptor A2a (P29274 whole entry): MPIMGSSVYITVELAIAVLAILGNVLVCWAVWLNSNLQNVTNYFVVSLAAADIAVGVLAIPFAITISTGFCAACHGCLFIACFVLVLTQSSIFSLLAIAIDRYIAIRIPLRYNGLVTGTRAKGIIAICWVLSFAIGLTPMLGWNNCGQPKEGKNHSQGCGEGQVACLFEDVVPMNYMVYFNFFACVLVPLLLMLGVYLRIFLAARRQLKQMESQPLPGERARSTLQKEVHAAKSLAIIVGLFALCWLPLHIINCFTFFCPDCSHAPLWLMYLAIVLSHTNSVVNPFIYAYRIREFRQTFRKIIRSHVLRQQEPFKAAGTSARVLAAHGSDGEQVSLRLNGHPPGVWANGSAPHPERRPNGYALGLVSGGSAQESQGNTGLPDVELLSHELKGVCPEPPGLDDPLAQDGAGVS

[8] = Basicity constant, pKB of the compound; format: physicochemical
[9] = Pro-inflammatory activity in Sprague-Dawley rat assessed as induction of neutrophilia at 1000 ug/kg, it administered as dry powder with lactose carrier through Penn-Century insufflator; conditions: in vivo, inhaled_or_intranasal, 1 mg/kg
[10] = tested on: Rattus norvegicus; test: Anti-inflammatory activity in Sprague-Dawley rat assessed as inhibition of LPS-induced neutrophilia at 100 ug/kg, it administered as suspension with Penn-Century micro-sprayer aerosolizer dosed 1 hrs before LPS challenge and measured 5 hrs post dose; format: functional; conditions: inhaled or nasal; in short: as §1
[11] = target: T1, Adenosine receptor A1 (Homo sapiens, UniProt P30542); test: Antagonist activity at adenosine A1 receptor (unknown origin)
T1 sequence (P30542 whole entry): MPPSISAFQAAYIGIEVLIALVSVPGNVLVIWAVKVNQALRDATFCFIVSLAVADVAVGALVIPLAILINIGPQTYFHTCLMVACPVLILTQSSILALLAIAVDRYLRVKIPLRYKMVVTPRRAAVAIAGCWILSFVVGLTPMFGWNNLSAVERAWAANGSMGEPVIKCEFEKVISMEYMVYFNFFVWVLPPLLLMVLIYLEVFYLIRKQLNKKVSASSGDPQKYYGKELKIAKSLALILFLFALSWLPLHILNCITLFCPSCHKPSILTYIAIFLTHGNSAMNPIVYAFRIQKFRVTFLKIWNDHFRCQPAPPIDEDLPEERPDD

[12] = target: T2, Adenosine receptor A2b (Homo sapiens, UniProt P29275); test: Antagonist activity at adenosine A2b receptor (unknown origin)
T2 sequence (P29275 whole entry): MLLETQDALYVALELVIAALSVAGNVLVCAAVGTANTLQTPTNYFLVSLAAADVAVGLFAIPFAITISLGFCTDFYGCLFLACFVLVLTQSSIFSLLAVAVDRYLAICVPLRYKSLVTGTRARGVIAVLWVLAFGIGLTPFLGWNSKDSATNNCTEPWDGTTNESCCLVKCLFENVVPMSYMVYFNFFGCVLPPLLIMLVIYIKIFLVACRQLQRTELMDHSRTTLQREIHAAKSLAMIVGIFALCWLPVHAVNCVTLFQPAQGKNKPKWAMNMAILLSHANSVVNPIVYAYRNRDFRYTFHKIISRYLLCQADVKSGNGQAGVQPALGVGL

[13] = Drug metabolism in human liver S9 fraction assessed as sulfonation in presence of PAPS and UDPGA incubated for 20 mins; format: ADME, subcellular; conditions: read-out: Drug metabolism
[14] = Drug metabolism in human liver S9 fraction assessed as glucuronidation in presence of PAPS and UDPGA incubated for 20 mins; format: ADME, subcellular; conditions: read-out: Drug metabolism
[15] = tested on: Rattus norvegicus; test: Anti-inflammatory activity in Sprague-Dawley rat assessed as inhibition of LPS-induced neutrophilia at 100 ug/kg, it administered as dry powder with lactose carrier through Penn-Century insufflator dosed 1 hrs before LPS challenge and measured 5 hrs post dose; format: functional; in short: as §2
[16] = tested on: Rattus norvegicus; test: Anti-inflammatory activity in Sprague-Dawley rat assessed as inhibition of LPS-induced neutrophilia at 10 to 1000 ug/kg, it administered as suspension with Penn-Century micro-sprayer aerosolizer dosed 18 hrs before LPS challenge and measured 22 hrs post dose; format: functional; conditions: inhaled or nasal; in short: as §1
[17] = tested on: Rattus norvegicus; test: Anti-inflammatory activity in Sprague-Dawley rat assessed as inhibition of LPS-induced neutrophilia at 1000 ug/kg, it administered as suspension with Penn-Century micro-sprayer aerosolizer dosed 1 hrs before LPS challenge and measured 5 hrs post dose; format: functional; conditions: inhaled or nasal; in short: as §1
[18] = tested on: Rattus norvegicus; test: Anti-inflammatory activity in Sprague-Dawley rat assessed as inhibition of LPS-induced neutrophilia at 100 ug/kg, it administered as suspension with Penn-Century micro-sprayer aerosolizer dosed 18 hrs before LPS challenge and measured 22 hrs post dose; format: functional; conditions: inhaled or nasal; in short: as §1
[19] = tested on: Rattus norvegicus; test: Anti-inflammatory activity in Sprague-Dawley rat assessed as inhibition of LPS-induced neutrophilia at 25 ug/kg, it administered as suspension with Penn-Century micro-sprayer aerosolizer dosed 1 hrs before LPS challenge and measured 5 hrs post dose; format: functional; conditions: inhaled or nasal; in short: as §1

| IC50 [2] [nM] | IC50 [4] [nM] | IC50 [7] [nM] | pKb [8] | fold change (FC) [9] | IC50 [11] [nM] | IC50 [12] [nM] | metabolised at 20 min [13] [%] | metabolised at 20 min [14] [%] | Compound | inhibition in vivo at 1 mg/kg [1] [%] | ED50 [3] [mg/kg] | inhibition in vivo at 1 mg/kg [5] [%] | inhibition in vivo at 1 mg/kg [6] [%] | inhibition in vivo at 0.1 mg/kg [10] [%] | inhibition in vivo at 0.1 mg/kg [15] [%] | ED50 [16] [mg/kg] | inhibition in vivo at 1 mg/kg [17] [%] | inhibition in vivo at 0.1 mg/kg [18] [%] | inhibition in vivo at 0.025 mg/kg [19] [%] |
| --- | --- | --- | --- | --- | --- | --- | --- | --- | --- | --- | --- | --- | --- | --- | --- | --- | --- | --- | --- |
| 67 | 0.09 |  |  |  |  |  |  |  | CCn1nc(-c2cccc(-c3cccc(C(N)=O)c3)c2)cc(NC(=O)Nc2c(Cl)cncc2Cl)c1=O | 20 | 0.067 | 15 | 48 |  |  |  |  |  |  |
| 59 | 0.07 | 33 | 8.3 | 1.1 | 15 | 145 |  |  | CCn1nc(-c2cccc(-c3cccc(C(=O)NCCN4CCOCC4)c3)c2)cc(NC(=O)Nc2c(Cl)cncc2Cl)c1=O |  |  |  |  | 52 |  |  |  |  |  |
| 117 | 0.9 |  |  |  |  |  | 0.3 | 2 | CCn1nc(-c2cccc(-c3ccc(O)cc3)c2)cc(NC(=O)Nc2c(Cl)cncc2Cl)c1=O |  |  |  |  |  |  |  |  |  |  |
| 323 | 0.57 | 86 |  | 1.9 | 61 | 94 |  |  | CCn1nc(-c2cccc(-c3ccc(CC(=O)NCCCCCCCN(C)CCO)cc3)c2)cc(NC(=O)Nc2c(Cl)cncc2Cl)c1=O |  |  |  |  | 69 | 23 | 0.091 |  |  |  |
| 207 | 0.88 |  |  |  |  |  |  | 8 | CCn1nc(-c2cccc(-c3cc(F)ccc3O)c2)cc(NC(=O)Nc2c(Cl)cncc2Cl)c1=O | 14 | 0.101 | 0 | 51 |  |  |  |  |  |  |
| 257 | 0.68 | > 1000 |  |  | 184 | > 1000 |  | 32 | CCn1nc(-c2cccc(-c3ccc(CC(=O)O)cc3)c2)cc(NC(=O)Nc2c(Cl)cncc2Cl)c1=O | 10 | 0.149 |  |  |  |  |  | 80 |  |  |
| 190 | 0.54 | 434 |  |  | 5 | 263 |  | 56 | CCn1nc(-c2cccc(-c3cccc(CC(=O)O)c3)c2)cc(NC(=O)Nc2c(Cl)cncc2Cl)c1=O | 16 |  |  |  |  |  |  | 66 |  |  |
|  | 0.3 | > 1000 |  |  | 399 | 146 |  |  | CCn1nc(-c2cccc(-c3cc(C(=O)NCC[C@H]4CCCN4C)cc(C(=O)NC4CC4)c3)c2)cc(NC(=O)Nc2c(Cl)cncc2Cl)c1=O |  |  |  |  |  |  |  |  | 37 | 42 |
